Article PMC3166234 (Analytical biochemistry, 2011)

Target: PFKFB3 2-kinase (Homo sapiens, UniProt Q16875)
Assay: Steady-state inhibition kinetics of the PFKFB3 2-kinase
Format: biochemical
Procedure, shortened: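 Recombinant human PFKFB3 2-kinase run in a two-step assay. F-2,6-P2 is first made with enzyme in TES pH 8.0, DTT, MgCl2 and Tween at 25°C, then stopped with KOH and neutralised. The product then allosterically activates PPi:PFK in an aldolase/TIM/GDH–NADH coupled system, read as A340 over 30 min. F-6-P, ATP and/or inhibitor concentrations are varied to define the inhibition type.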

PFKFB3 2-kinase, sequence (Q16875 whole entry): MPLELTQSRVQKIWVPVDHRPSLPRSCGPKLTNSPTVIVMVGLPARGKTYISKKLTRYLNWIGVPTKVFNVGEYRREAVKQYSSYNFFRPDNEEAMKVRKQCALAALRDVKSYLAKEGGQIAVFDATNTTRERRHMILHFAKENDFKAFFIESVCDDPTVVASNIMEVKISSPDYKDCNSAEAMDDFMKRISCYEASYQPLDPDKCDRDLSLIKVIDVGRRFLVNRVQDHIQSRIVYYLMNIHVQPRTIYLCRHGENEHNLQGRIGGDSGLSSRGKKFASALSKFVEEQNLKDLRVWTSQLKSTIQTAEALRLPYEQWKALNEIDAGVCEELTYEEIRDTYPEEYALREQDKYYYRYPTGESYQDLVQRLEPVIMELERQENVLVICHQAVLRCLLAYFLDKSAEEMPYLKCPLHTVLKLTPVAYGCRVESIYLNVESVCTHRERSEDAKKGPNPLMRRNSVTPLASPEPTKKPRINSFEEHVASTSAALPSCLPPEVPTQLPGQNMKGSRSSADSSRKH

Compound: CCOC(=O)/C=C(/C)Sc1cc(O)c2ccccc2c1O [NSC278631]
- type of inhibition against ATP (ATP varied): uncompetitive
- type of inhibition against F-6-P (F-6-P varied): competitive
